Published values pooled from the literature.
Compare with care: the assays were run in different laboratories.
AURKC: Aurora kinase C (AURKC, Homo sapiens, UniProt Q9UQB9)
DHFR: Dihydrofolate reductase (DHFR, Homo sapiens, UniProt P00374)
HTR2C: 5-hydroxytryptamine receptor 2C (HTR2C, Homo sapiens, UniProt P28335)
ROCK1: Rho-associated protein kinase 1 (ROCK1, Homo sapiens, UniProt Q13464)
FLT3: Receptor-type tyrosine-protein kinase FLT3 (FLT3, Homo sapiens, UniProt P36888)
Aldo-keto reductase family 1 member B1: Aldo-keto reductase family 1 member B1 (Bos taurus, UniProt P16116)
EAPA: Endothiapepsin (EAPA, Cryphonectria parasitica, UniProt P11838)
FAAH: Fatty-acid amide hydrolase 1 (FAAH, Homo sapiens, UniProt O00519)

| Compound | target | effect on | mode | technique | notes | IC50 |
| --- | --- | --- | --- | --- | --- | --- |
| O=C(O)c1ccnc2c(O)cccc12 | Gamma-butyrobetaine dioxygenase (BBOX1, Homo sapiens, UniProt O75936) | enzyme activity | inhibitor |  |  | 111000 nM |
| COc1ccc2c(Oc3ccc4c(C(=O)Nc5ccccc5N)cccc4c3)ccnc2c1 | AURKC | enzyme activity | inhibitor |  |  | > 500 nM |
| Cc1ccc2nc(-c3ccc(Cl)cc3)n(Cc3ccccc3)c2c1 | DHFR | enzyme activity | inhibitor |  |  | 2350 nM |
| CC(C)(C(=O)O)C1=C/C(=C\c2ccc(-c3ccccc3)cc2)c2ccc(F)cc21 | Prostaglandin G/H synthase 1 (PTGS1, Homo sapiens, UniProt P23219) | enzyme activity in cells | inhibitor |  |  | 1300 nM |
| CC1Cc2ccccc2N1C(=O)NCCCCN(C)[C@@H]1Cc2cccc3[nH]c(=O)n(c23)C1 (mixture of isomers) | HTR2C | ligand displacement |  | radioligand |  | > 10000 nM |
| CC(C)(C)n1nc(-c2ccc3nc(OC4CC4)ccc3c2)c(C(N)=O)c1N | ROCK1 | cell-free assay |  |  |  | > 10000 nM |
| CCNc1ccnc(Nc2cccc(-c3cccnc3)c2)n1 | FLT3 | enzyme activity | inhibitor |  |  | 47.5 nM |
| CC(C)(C)n1nc(-c2cnc3cc(OC4CC4)ccc3c2)c(C(N)=O)c1N | ROCK1 | cell-free assay |  |  |  | > 10000 nM |
| FC(F)(F)C1(Nc2ccnc(Nc3cccc(-c4cccnc4)c3)n2)CC1 | FLT3 | enzyme activity | inhibitor |  |  | < 6 nM |
| C/C(=N/N=c1/scc(-c2ccc(Br)cc2)n1-c1c(C)cccc1C)c1ccc2c(c1)OCCO2 | Aldo-keto reductase family 1 member B1 | enzyme activity | inhibitor | absorbance |  | 3140 nM |
| CCCC[C@@H](C(=O)N[C@@H](CC(=O)O)C(=O)N(C)[C@@H](Cc1ccccc1)C(N)=O)N(C)C(=O)[C@H](Cc1c[nH]c2ccccc12)NC(=O)CNC(=O)[C@H](Cc1ccc(O)cc1)NC(=O)[C@H](C)NC(=O)[C@@H](CCC(=O)O)NC(=O)CN1CCN(CC(=O)O)CCN(CC(=O)O)CCN(CC(=O)O)CC1 | Gastrin/cholecystokinin type B receptor (CCKBR, Homo sapiens, UniProt P32239) | ligand displacement |  | radioligand |  | 4.98 nM |
| c1ccc(-c2cccc(Nc3nccc(NC4CCCCC4)n3)c2)cc1 | FLT3 | enzyme activity | inhibitor |  |  | > 12000 nM |
| O=C(O)c1ccc2nc(-c3ccc(OCc4ccccc4COc4ccc(-c5nc6ccc(C(=O)O)cc6[nH]5)cc4)cc3)[nH]c2c1 | DHFR | enzyme activity | inhibitor |  |  | > 250000 nM |
| O=C1NCCc2sc(-c3ccncc3)cc21 | Casein kinase I isoform delta (CSNK1D, Homo sapiens, UniProt P48730) | enzyme activity | inhibitor |  |  | 1400 nM |
| NNC(COCc1ccccc1)c1nnnn1CCc1ccc(O)cc1 (stereo not drawn) | EAPA | enzyme activity | inhibitor | fluorescence |  | 89300 nM |
| Cc1cnc(-c2ccc(-c3ccc(NC(=O)Nc4c(F)cc(F)cc4F)cc3F)c3c2C(=O)NC3)[nH]1 | AURKC | enzyme activity | inhibitor |  |  | 3 nM |
| C/C(=N/N=c1/scc(-c2ccc(Cl)cc2)n1-c1ccc(F)cc1)c1ccc2c(c1)OCCO2 | Aldo-keto reductase family 1 member B1 | enzyme activity | inhibitor | absorbance |  | 9630 nM |
| O=C(Oc1nsnc1N1CCc2ccccc2C1)N1CCCCC1 | FAAH | enzyme activity | inhibitor |  | cell membranes | 17 nM |
| CN(CCCCNC(=O)c1cc2ccccc2[nH]1)[C@@H]1Cc2cccc3[nH]c(=O)n(c23)C1 | HTR2C | ligand displacement |  | radioligand |  | 3080 nM |
| COc1cccc(-c2cccc(Nc3nccc(NC4CCCCC4)n3)c2)c1 | FLT3 | enzyme activity | inhibitor |  |  | 24500 nM |
| COc1cc(OC)c(C(=O)CCCCN2CCC3(CC2)NC(=O)NC3=O)cc1NS(=O)(=O)c1ccc(C(F)(F)F)cc1 | HTR2C | ligand displacement |  | radioligand |  | 3 nM |
| CC[C@H](C)[C@H](NC(C)=O)C(=O)N[C@@H](CCC(=O)O)C(=O)N[C@H](C(=O)N[C@H](C=O)CC(=O)O)[C@@H](C)O | Caspase-4 (CASP4, Homo sapiens, UniProt P49662) | enzyme activity | inhibitor |  |  | 784 nM |
| O=C(Oc1nsnc1N1CCC2CCCCC2C1)N1CCCCC1 (stereo not drawn) | FAAH | enzyme activity | inhibitor |  | cell membranes | 31 nM |

| Compound | target | effect on | mode | technique | notes | IC50 |
| --- | --- | --- | --- | --- | --- | --- |
| CC(C)Nc1ccnc(Nc2ccccc2-c2ccccc2)n1 | FLT3 | enzyme activity | inhibitor |  |  | > 24000 nM |
| CC(=N/N=c1\scc(-c2ccc(Br)cc2)n1-c1ccccc1)C12CC3CC(CC(C3)C1)C2 | Aldo-keto reductase family 1 member B1 | enzyme activity | inhibitor | absorbance |  | 4400 nM |
| c1ccc(-c2ccccc2Nc2nccc(NC3CCCCC3)n2)cc1 | FLT3 | enzyme activity | inhibitor |  |  | > 13000 nM |
| O=C(Oc1nsnc1N1CCCCC1)N1CCCC1 | FAAH | enzyme activity | inhibitor |  | cell membranes | 813 nM |
| Cc1ccc(C(=O)Nc2ccc(Oc3cc4cnn(C)c4cc3-c3cn[nH]c3)c(F)c2)c(=O)n1-c1ccc(F)cc1 | Tyrosine-protein kinase receptor Tie-1 (TIE1, Homo sapiens, UniProt P35590) | enzyme activity in cells | inhibitor |  |  | > 1000 nM |
| CCCCNc1ccnc(Nc2cccc(-c3cccnc3)c2)n1 | FLT3 | enzyme activity | inhibitor |  |  | 123 nM |
| CC(=N/N=c1\scc(-c2ccc(Br)cc2)n1-c1c(C)cccc1C)C12CC3CC(CC(C3)C1)C2 | Aldo-keto reductase family 1 member B1 | enzyme activity | inhibitor | absorbance |  | 4210 nM |
| O=C(Oc1nsnc1N1CCN(c2ccccc2)CC1)N1CCCCC1 | FAAH | enzyme activity | inhibitor |  | cell membranes | 209 nM |
| C/C(=N/N=c1/scc(-c2ccc(Br)cc2)n1Cc1ccccc1)c1ccc2c(c1)OCCO2 | Aldo-keto reductase family 1 member B1 | enzyme activity | inhibitor | absorbance |  | 1390 nM |
| CN1CCN(c2ccc(Nc3ncc4cc(C#N)c(=O)n(C5CCCC5)c4n3)cc2)CC1 | Testis-specific serine/threonine-protein kinase 1 (TSSK1B, Homo sapiens, UniProt Q9BXA7) | enzyme activity | inhibitor |  |  | 116 nM |
| CC1=C(/C=C/C(C)=C/C=C/C(C)=C/C=O)C(C)(C)CCC1 | Prothrombin (F2, Bos taurus, UniProt P00735) | enzyme activity | inhibitor | fluorescence |  | 74 µg/mL |
| CNc1ccnc(Nc2cccc(-c3cccnc3)c2)n1 | FLT3 | enzyme activity | inhibitor |  |  | 204 nM |
| CCCOc1ccc(Nc2cc(C)nc3ccc(Cl)cc23)cc1 | Cell division protein FtsZ (Mycobacterium tuberculosis, UniProt P9WN95) | tubulin polymerisation | inhibitor |  |  | 22700 nM |
| CCN(CC)CCCC[C@H](NC(=O)[C@H](CC(C)C)NC(=O)[C@H](C)NC(=O)[C@H](Cc1ccccc1)NC(=O)c1ccc(C(C)(C)C)cc1)C(=O)N[C@@H](CO)C(=O)OC | Chromodomain Y-like protein 2 (CDYL2, Homo sapiens, UniProt Q8N8U2) | ligand displacement |  | TR-FRET |  | 85 nM |
| CNC(=O)c1cc2c(Oc3ccc(NC(=O)C4(C(=O)Nc5ccc(F)cc5)CC4)cc3)ccnc2cc1OC | Tyrosine-protein kinase receptor TYRO3 (TYRO3, Homo sapiens, UniProt Q06418) | enzyme activity | inhibitor | radiometric |  | 13 nM |
| Cc1ccc2nc(-c3ccc([N+](=O)[O-])cc3)n(Cc3ccccc3)c2c1 | DHFR | enzyme activity | inhibitor |  |  | 6780 nM |
| NNC(c1nnnn1CC(c1ccccc1)c1ccccc1)C1CCCCC1 (stereo not drawn) | EAPA | enzyme activity | inhibitor | fluorescence |  | 96800 nM |
| C[C@H]1OC(=O)/C=C/C(=O)[C@@H](OC(=O)CCC(=O)O)CCCCCCCC[C@H]1O | Stromelysin-1 (MMP3, Homo sapiens, UniProt P08254) | enzyme activity | inhibitor |  |  | 10000 nM |
| O=C(Nc1cccnc1)N1CCC(Cc2cccc(Oc3ccc(C(F)(F)F)cn3)c2)CC1 | Monoglyceride lipase (MGLL, Homo sapiens, UniProt Q99685) | enzyme activity | inhibitor | absorbance |  | > 10000 nM |
| CC(=N/N=c1\scc(-c2ccc(Br)cc2)n1-c1cccc2ccccc12)C12CC3CC(CC(C3)C1)C2 | Aldo-keto reductase family 1 member B1 | enzyme activity | inhibitor | absorbance |  | 12900 nM |
| Clc1ccc(Cn2c(-c3ccc(Cl)cc3)nc3ccccc32)cc1 | DHFR | enzyme activity | inhibitor |  |  | 10600 nM |
| O=C(Nc1ccc(Br)cc1)N1CCC(n2c(=O)[nH]c3c(Br)cccc32)CC1 | Formamidopyrimidine-DNA glycosylase (Escherichia coli, UniProt P05523) | enzyme activity | inhibitor |  |  | > 100000 nM |
